These results are taken from the array DNA melting data of Ke et al. (doi:10.1101/2024.01.08.574731).

The nature of data set [1]: folding enthalpy; higher = less favourable; fluorescence melt of hairpins on a sequencing array, two-state fit. The settings on record: sodium 0.088 M. In short, it runs like this:
(§1)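 Library hairpins on a sequenced MiSeq flow cell carried annealed Cy3 and quencher oligos, and their Cy3 fluorescence was imaged in 50 mM Na-HEPES pH 8.0 with 25 mM NaCl, in 2.5 °C steps up to 60 °C. Signals were normalised to Cy3 before quenching and to control constructs. Melting temperature and folding enthalpy were obtained from bootstrapped two-state fits, combined by inverse-variance weighting across four replicates, and the fitted temperatures were then raised by 9.35 °C to match UV melts.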

Data set [2] in a line: melting temperature; fluorescence melt of hairpins on a sequencing array, two-state fit, raised by 9.35 °C to match UV melts. Particulars: sodium 0.088 M. In short, it runs like this: as §1

On to CGGACGCGGAAACGCCCG (((..(((....)))))), for which the folding enthalpy in data set [1] was -25.3 kcal/mol. In addition, in data set [2], the Tm turned out to be 48.8 °C.

In the case of CGGTGCGGAAACGCTCCG (((.(((....))).))), the folding enthalpy in data set [1] was -34.8 kcal/mol. Moreover, the Tm in data set [2] stood at 62 °C.

On to GATCTGTTTCAGATC ((((((...)))))), for which the folding enthalpy in data set [1] is -34.5 kcal/mol. In addition, the Tm in data set [2] came to 50.5 °C.

Regarding GGTTGAGGAAACTTAACC ((((.((....)).)))), in data set [1], the folding enthalpy was -31.9 kcal/mol. Further, the Tm in data set [2] was 39.8 °C.

On to GCCACAGGAAACCGTGGC (((((.(....).))))), for which, in data set [1], the folding enthalpy is -43 kcal/mol. In data set [2], the Tm amounted to 55.4 °C.

On to GTAGACGAAAGTCCATAC ((((((....)))..))), for which the folding enthalpy in data set [1] was -10.2 kcal/mol. The Tm in data set [2] came to 26 °C.

For GTGATGCCGAAAGGCCAC (((..(((....)))))), the folding enthalpy in data set [1] was -13.5 kcal/mol. The Tm in data set [2] was 41.6 °C.

In the case of GCGGATGGAAACGTCCGC (((((.(....).))))), the folding enthalpy in data set [1] was -45.9 kcal/mol. In addition, the Tm in data set [2] worked out at 62.6 °C.

For the sequence GGGGTACGAAAGTATCCC (((.(((....))).))), the folding enthalpy in data set [1] was -33.5 kcal/mol. Further, the Tm in data set [2] is 58 °C.

On to GTACTCGAAAGAGTCTAC ((((((....)))..))), for which the folding enthalpy in data set [1] is -14.6 kcal/mol. Moreover, in data set [2], the Tm stood at 35.5 °C.

In the case of GTTGCAGGAAACCGCAAC (((((.(....).))))), the folding enthalpy in data set [1] was -43.8 kcal/mol. Further, in data set [2], the Tm turned out to be 51.5 °C.

Take GCTTAGCGAAAGCTTTGC ((..(((....)))..)): in data set [1], the folding enthalpy is -14.8 kcal/mol. In addition, the Tm in data set [2] was 44.3 °C.

As to GTCAGGGGAAACCCCAAC ((..(((....)))..)), the folding enthalpy in data set [1] was -11.7 kcal/mol. The Tm in data set [2] turned out to be 28.3 °C.

With GACACCGAAAGGTCCGTC ((((((....)))..))), in data set [1], the folding enthalpy was -16.9 kcal/mol. Also, the Tm in data set [2] came out at 31.4 °C.

For GATCATACAGATGATC ((((((....)))))), the folding enthalpy in data set [1] was -35.8 kcal/mol. Also, the Tm in data set [2] was 44.4 °C.

Regarding GTGTTTCGAAAGAATCAC (((.(((....))).))), in data set [1], the folding enthalpy was -39.3 kcal/mol. For the same sequence, the Tm in data set [2] was 45 °C.

Turning to GTTTCCGGAAACGGAGAC ((.((((....)))).)), the folding enthalpy in data set [1] is -20.2 kcal/mol. In data set [2], the Tm was determined as 47.6 °C.

Turning to GATCGTGGAAACACGATC (((((((....))))))), the folding enthalpy in data set [1] was -41.2 kcal/mol. In addition, in data set [2], the Tm turned out to be 66.3 °C.

GAGCACGCGAAAGCGCTC (((..(((....)))))): in data set [1], the folding enthalpy was -12.8 kcal/mol. For the same sequence, the Tm in data set [2] came out at 47.6 °C.

For GCGCCGGGAAACCAGCGC ((((.((....)).)))), the folding enthalpy in data set [1] was -44.5 kcal/mol. The Tm in data set [2] was found to be 59.1 °C.

For the sequence GTACGCCGAAAGGCCTAC (((.(((....))).))), the folding enthalpy in data set [1] was -10.9 kcal/mol. In addition, in data set [2], the Tm turned out to be 39.2 °C.

Regarding GAGTTAGGAAACTAACTC (((((((....))))))), the folding enthalpy in data set [1] was -36.3 kcal/mol. In data set [2], the Tm came out at 54.8 °C.

CAGGTGAAAACCTG (((((....))))): in data set [1], the folding enthalpy was -24.5 kcal/mol. Also, the Tm in data set [2] was 53 °C.

As to GATCCCTTCGGGGATC ((((((....)))))), the folding enthalpy in data set [1] was -39.8 kcal/mol. Also, the Tm in data set [2] was 65.2 °C.

Consider GGTTTGCGAAAGCAGACC (((.(((....))).))), for which the folding enthalpy in data set [1] was -34.8 kcal/mol. The Tm in data set [2] worked out at 59.5 °C.

Consider GCTTAGCGAAAGCTACGC ((.((((....)))).)), for which the folding enthalpy in data set [1] was -22.4 kcal/mol. Besides, the Tm in data set [2] is 51.9 °C.

For the sequence GATCGCTGTTGCGATC ((((((....)))))), the folding enthalpy in data set [1] is -28.7 kcal/mol. The Tm in data set [2] stood at 67.8 °C.

Consider GATACCGGAAACGGCATC (((.(((....))).))), for which the folding enthalpy in data set [1] is -25 kcal/mol. In data set [2], the Tm was 43.8 °C.

For the sequence GATCACTCCGTGATC ((((((...)))))), the folding enthalpy in data set [1] is -44 kcal/mol. The Tm in data set [2] was 59.2 °C.

GCGTGAGTACGC ((((....)))): the folding enthalpy in data set [1] is -19.9 kcal/mol. Further, the Tm in data set [2] is 52.5 °C.

Consider GGAGCACGAAAGTGTCC (((.(((....)))))), for which, in data set [1], the folding enthalpy is -16.4 kcal/mol. Moreover, the Tm in data set [2] is 48.5 °C.

On to GAAGCGAAAGCTTC (((((....))))), for which the folding enthalpy in data set [1] was -25.7 kcal/mol. The Tm in data set [2] was 68.1 °C.

Consider GACGCGGCGAAAGCCGTC (((..(((....)))))), for which the folding enthalpy in data set [1] was -5.1 kcal/mol. The Tm in data set [2] is 32.6 °C.

GCGACACTCGC ((((...)))): the folding enthalpy in data set [1] is -18.2 kcal/mol. For the same sequence, in data set [2], the Tm is 53.1 °C.

Regarding GCGGGTGCCCGC ((((....)))), the folding enthalpy in data set [1] was -30.3 kcal/mol. For the same sequence, the Tm in data set [2] stood at 57.4 °C.

For the sequence GCAGTGCGAAAGCCATGC (((..((....))..))), the folding enthalpy in data set [1] is -16.4 kcal/mol. In data set [2], the Tm was determined as 51.1 °C.

On to GATCTGTCAACAGATC ((((((....)))))), for which, in data set [1], the folding enthalpy is -39.1 kcal/mol. Also, in data set [2], the Tm is 51.6 °C.
